Legend:
[1] = target: Cytochrome P450 3A5 (Homo sapiens, UniProt P20815); assay: Drug metabolism assessed as human CYP3A5-mediated formation of 12-OHNVP at 10 uM pre-incubated for 30 mins followed by addition of NADPH regenerating reagents by uHPLC-MS analysis; format: ADME; details: recombinant enzyme
Method in brief: (§1)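 Insect-cell microsomes with single cDNA-expressed human P450 (100 nM) in 0.1 M potassium phosphate; 10 μM substrate prewarmed 5 min at 37 °C with NADPH-regenerating system, reaction started by adding microsomes; 30 min at 37 °C, 0.1% DMSO. Stopped, dried, reconstituted in methanol; triple-quadrupole SRM (12-OH 283.1→223.0, 2-OH 283.1→160.9, 3-OH 283.1→241.9), peak height; three replicates, mean ± SD.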

[2] = target: T1, Cytochrome P450 2B6 (Homo sapiens, UniProt P20813); assay: Drug metabolism assessed as human CYP2B6-mediated formation of 12-OHNVP at 10 uM pre-incubated for 30 mins followed by addition of NADPH regenerating reagents by uHPLC-MS analysis; format: ADME; details: recombinant enzyme; method in brief: as §1
T1 sequence (P20813 whole entry): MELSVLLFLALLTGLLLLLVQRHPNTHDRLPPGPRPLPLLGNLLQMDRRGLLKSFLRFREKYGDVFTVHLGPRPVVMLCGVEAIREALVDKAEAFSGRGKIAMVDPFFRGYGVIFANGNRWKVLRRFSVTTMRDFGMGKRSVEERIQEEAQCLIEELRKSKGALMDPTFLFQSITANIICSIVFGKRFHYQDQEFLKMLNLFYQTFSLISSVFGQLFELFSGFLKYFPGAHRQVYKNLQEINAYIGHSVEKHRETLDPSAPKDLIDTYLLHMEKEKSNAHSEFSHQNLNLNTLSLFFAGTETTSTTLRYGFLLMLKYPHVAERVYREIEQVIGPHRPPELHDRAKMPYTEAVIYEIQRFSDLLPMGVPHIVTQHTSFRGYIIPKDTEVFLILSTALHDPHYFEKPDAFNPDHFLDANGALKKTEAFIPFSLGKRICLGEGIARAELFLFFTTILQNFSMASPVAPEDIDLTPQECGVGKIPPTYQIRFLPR

[3] = test system: Hepatocyte; assay: Induction of change in TMED9 protein expression in human primary hepatocytes at 10 uM incubated for 48 hrs by relative-quantitation label-free proteomics analysis relative to NVP; format: cell-based
Method in brief: (§2)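 Cryoplateable pooled human hepatocytes (10 mixed-sex donors per pool; three pools), adhered overnight, then given fresh medium containing compound (10 μM), NVP (10 μM) or vehicle (0.1% DMSO) for 48 h. Lysate reduced (DTT) and alkylated (iodoacetamide), acetone-precipitated and digested with trypsin. Label-free Top10 nanoLC-MS with precursor ion area quantitation; unpaired t test P values, Cohen's d effect size.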

[4] = Drug metabolism in C57BL/6J mouse primary hepatocytes assessed as 12-O-GlucD2NVP metabolite formation at 10 uM incubated for 24 hrs by uHPLC-MS analysis; format: ADME, cell-based, Hepatocyte
Method in brief: (§3)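 Fresh hepatocytes from male C57BL/6J mice (8–13 weeks), adhered overnight, then 10 μM substrate or vehicle (0.1% DMSO) for 24 h. Medium extracted with acetonitrile (50% final), dried, reconstituted in methanol; uHPLC-Orbitrap targeted SIM plus PRM (monooxygenated metabolites) or high-resolution ions (O-glucuronides, 459.1510/462.1700 ±5 ppm); four experimental replicates.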

[5] = test system: Hepatocyte; assay: Induction of change in MRPL23 protein expression in human primary hepatocytes at 10 uM incubated for 48 hrs by relative-quantitation label-free proteomics analysis relative to NVP; format: cell-based; method in brief: as §2
[6] = test system: Hepatocyte; assay: Induction of change in KARS protein expression in human primary hepatocytes at 10 uM incubated for 48 hrs by relative-quantitation label-free proteomics analysis relative to NVP; format: cell-based; method in brief: as §2
[7] = test system: Hepatocyte; assay: Induction of change in SHMT2 protein expression in human primary hepatocytes at 10 uM incubated for 48 hrs by relative-quantitation label-free proteomics analysis relative to NVP; format: cell-based; method in brief: as §2
[8] = test system: Hepatocyte; assay: Induction of change in PLEKHA6 protein expression in human primary hepatocytes at 10 uM incubated for 48 hrs by relative-quantitation label-free proteomics analysis relative to NVP; format: cell-based; method in brief: as §2
[9] = test system: Hepatocyte; assay: Induction of change in Acot13 protein expression in C57BL/6J mouse primary hepatocytes at 400 uM incubated for 8 hrs by relative-quantitation label-free proteomics analysis relative to NVP; format: cell-based
Method in brief: as §2, with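 “Fresh primary” for “Cryoplateable pooled human”, “from male C57BL/6J mice aged 8–13 weeks,” for “(10 mixed-sex donors per pool; three pools),”, “(400” for “(10”, “(0.2%” for “(0.1%”, “8” for “48”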

[10] = test system: Hepatocyte; assay: Induction of change in Rps27l protein expression in C57BL/6J mouse primary hepatocytes at 400 uM incubated for 8 hrs by relative-quantitation label-free proteomics analysis relative to NVP; format: cell-based
Method in brief: as §2, with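 “Fresh primary” for “Cryoplateable pooled human”, “from male C57BL/6J mice aged 8–13 weeks,” for “(10 mixed-sex donors per pool; three pools),”, “(400” for “(10”, “(0.2%” for “(0.1%”, “8” for “48”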

[11] = test system: Hepatocyte; assay: Toxicity in C57BL/6J mouse primary hepatocytes assessed as reduction in cell viability by measuring EtBr-positive cell nuclei level at 400 uM incubated for 8 hrs by EtBr/AcrO staining based assay (reference value: 19%)
Method in brief: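 Fresh male C57BL/6J mouse hepatocytes on collagen-coated coverslips, 400 μM compound or vehicle (0.2% DMSO) for 8 h; 10 μM staurosporine as positive control. Ethidium bromide/acridine orange costaining, imaging, percentage of EtBr-positive nuclei scored as dead cells; unpaired two-tailed t test.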

[12] = target: T1, Cytochrome P450 2B6; assay: Drug metabolism assessed as human CYP2B6-mediated formation of 3-OHNVP at 10 uM pre-incubated for 30 mins followed by addition of NADPH regenerating reagents by uHPLC-MS analysis; format: ADME; details: recombinant enzyme; method in brief: as §1
[13] = Drug metabolism in C57BL/6J mouse primary hepatocytes assessed as Cytochrome P450-mediated formation of 8-OHD3NVP at 10 uM incubated for 24 hrs by uHPLC-MS analysis; format: ADME, cell-based; method in brief: as §3
[14] = target: T2, Cytochrome P450 1A2 (Homo sapiens, UniProt P05177); assay: Drug metabolism assessed as human CYP1A2-mediated formation of 12-OHNVP at 10 uM pre-incubated for 30 mins followed by addition of NADPH regenerating reagents by uHPLC-MS analysis; format: ADME; details: recombinant enzyme; method in brief: as §1
T2 sequence (P05177 whole entry): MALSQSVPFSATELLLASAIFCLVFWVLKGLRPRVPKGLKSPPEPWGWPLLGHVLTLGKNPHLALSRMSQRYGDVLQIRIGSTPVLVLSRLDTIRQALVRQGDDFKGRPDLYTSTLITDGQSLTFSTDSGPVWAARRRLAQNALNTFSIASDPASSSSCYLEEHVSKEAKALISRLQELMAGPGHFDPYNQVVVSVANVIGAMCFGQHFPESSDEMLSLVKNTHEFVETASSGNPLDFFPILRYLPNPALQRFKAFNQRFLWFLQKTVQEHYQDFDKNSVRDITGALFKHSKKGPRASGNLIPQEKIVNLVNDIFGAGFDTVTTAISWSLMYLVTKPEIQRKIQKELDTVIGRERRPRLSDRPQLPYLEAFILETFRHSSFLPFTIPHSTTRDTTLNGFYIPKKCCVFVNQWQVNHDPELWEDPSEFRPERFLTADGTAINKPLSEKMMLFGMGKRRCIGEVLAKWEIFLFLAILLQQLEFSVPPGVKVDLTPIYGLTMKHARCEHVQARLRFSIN

Sequence of Cytochrome P450 3A5 (P20815 whole entry): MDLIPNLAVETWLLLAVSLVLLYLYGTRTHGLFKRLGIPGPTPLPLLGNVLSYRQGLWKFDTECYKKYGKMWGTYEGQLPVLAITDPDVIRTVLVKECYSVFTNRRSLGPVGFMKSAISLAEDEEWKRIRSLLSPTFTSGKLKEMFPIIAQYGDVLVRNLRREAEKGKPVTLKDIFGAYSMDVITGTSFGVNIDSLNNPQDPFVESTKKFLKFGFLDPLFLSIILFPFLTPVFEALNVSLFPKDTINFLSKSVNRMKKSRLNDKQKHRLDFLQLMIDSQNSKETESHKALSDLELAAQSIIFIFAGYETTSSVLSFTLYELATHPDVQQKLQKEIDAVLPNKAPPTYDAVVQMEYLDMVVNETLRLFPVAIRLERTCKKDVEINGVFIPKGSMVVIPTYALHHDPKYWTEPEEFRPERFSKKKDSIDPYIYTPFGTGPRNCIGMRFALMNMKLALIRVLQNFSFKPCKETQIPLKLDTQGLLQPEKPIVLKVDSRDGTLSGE

Question: With `[2H]C([2H])([2H])c1ccnc2c1NC(=O)c1cccnc1N2C1CC1` as the molecule, how does the Drug metabolism [1] read?
Answer: Its Drug metabolism is “Metabolite_Notdetected”.

Question: What about the Drug metabolism [2] of the same molecule?
Answer: Its Drug metabolism is “Metabolite_Detected”.

Question: What about the “fold change (FC)” value [3] of the same molecule?
Answer: Its value is -1.93.

Question: And the Drug metabolism [4]?
Answer: Its Drug metabolism is “Metabolite_Notdetected”.

Question: And the “fold change (FC)” value [5]?
Answer: Its value is 8.32.

Question: What about the “fold change (FC)” value [6] of the same molecule?
Answer: The value was -1.42.

Question: And the “fold change (FC)” value [7]?
Answer: Its value is -1.28.

Question: What about the “fold change (FC)” value [8] of the same molecule?
Answer: The value was 1.59.

Question: What about the “fold change (FC)” value [9] of the same molecule?
Answer: The value was -1.97.

Question: What about the “fold change (FC)” value [10] of the same molecule?
Answer: The value was -5.67.

Question: What about the Activity [11] of the same molecule?
Answer: Its Activity is 36.8%.

Question: And the Drug metabolism [12]?
Answer: The Drug metabolism was “Metabolite_Detected”.

Question: And the Drug metabolism [13]?
Answer: The Drug metabolism was “Metabolite_Notdetected”.

Question: What about the Drug metabolism [14] of the same molecule?
Answer: Its Drug metabolism is “Metabolite_Detected”.

— ChEMBL document CHEMBL4613248, “Twelfth-Position Deuteration of Nevirapine Reduces 12-Hydroxy-Nevirapine Formation and Nevirapine-Induced Hepatocyte Death” (J Med Chem, 2020)
